Screening data (PubChem)
Ecoli tolC – blocks growth of E. coli BW25113 tolC mutant; growth inhibition, % at 10 µM (by protocol); OD615; AID 573; hit rate 2.2% among 65,000;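 active = growth inhibition at or above a cutoff equal to the mean over every tested compound plus 3 SD, cut at about 60% in these data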;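 also: growth measured after 20 h incubation at 37 °C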
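Test system: E. coli BW25113 ΔtolC::kan bacteria; incubation: 37 °C, 20 h exposure; medium: LB broth supplemented with 50 µg/mL kanamycin; read-out basis: percent growth inhibition; signal: A615 absorbance measurement; compound: 10 µM final, single dose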
PostGolgi ctrl – inhibits growth of the yeast control strain. inhibition, % at 10 µM. AID 738. efflux-deficient yeast background strain, growth absorbance A615, 16 h. hit rate 5% among 98,000
PostGolgi yeast – growth inhibition of a yeast mutant, post-Golgi transport screen | post-Golgi transport phenotypic cell assay | inhibition, % at 10 µM | AID 739 | hit rate 0.9% among 98,000;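 also: yeast cells grown in 1536-well plates; yeast grown about 18 h at 30C before absorbance read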
HePTP inhibitor – inhibitors of human HePTP phosphatase; recombinant HePTP phosphatase activity, OD absorbance; hit rate 0.64% among 110,000; P35236; inhibition, % at 20 µM; in the data active = inhibition above about 50%;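 also: plate controls were vehicle for no effect and reference inhibitor for full effect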
PLAP act – activators of human placental alkaline phosphatase. purified PLAP enzyme, luminescent substrate read-out; hits give high values. AID 696. hit rate 1.2% among 96,000. P05187. activation fold at 20 µM; in the data active = activation fold above about 2
Target sequence (P05187 whole entry, looked up): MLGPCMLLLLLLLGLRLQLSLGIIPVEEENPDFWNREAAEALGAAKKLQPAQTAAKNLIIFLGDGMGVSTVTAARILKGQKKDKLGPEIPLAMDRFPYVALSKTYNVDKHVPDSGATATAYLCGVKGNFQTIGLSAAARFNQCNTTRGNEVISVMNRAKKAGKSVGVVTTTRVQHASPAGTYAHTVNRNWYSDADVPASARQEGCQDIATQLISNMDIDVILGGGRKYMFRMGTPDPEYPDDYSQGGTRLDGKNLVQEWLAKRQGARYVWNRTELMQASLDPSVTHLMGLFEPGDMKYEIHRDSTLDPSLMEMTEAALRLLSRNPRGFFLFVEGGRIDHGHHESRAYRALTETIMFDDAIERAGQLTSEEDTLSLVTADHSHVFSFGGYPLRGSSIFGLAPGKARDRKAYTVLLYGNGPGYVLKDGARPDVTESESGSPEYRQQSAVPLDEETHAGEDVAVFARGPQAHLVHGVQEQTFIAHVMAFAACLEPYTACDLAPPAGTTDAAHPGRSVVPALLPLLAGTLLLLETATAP
Ecoli WT expand – E. coli BW25113 growth inhibition, expanded screen; OD600 absorbance; growth inhibition, % at 100 µM; hit rate 0.15% among 98,000;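 active = growth inhibition above about 50% at one test dose, limit read from the data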;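 also: growth measured after 20 h incubation at 37 °C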
* marks the source's active call; other numbers are inactive results; nt = no result given. Most compounds without a hit are left out; they make up all but 5.5% or so of the library. Rule as the data show it, unless noted: active = inhibition above about 30%; inactive = the rest.

SMILES	Ecoli tolC	PostGolgi ctrl	PostGolgi yeast	HePTP inhibitor	PLAP act	Ecoli WT expand
OCCNc1nc(-c2cccnc2)nc2ccccc12	-5	13	1	11	0.9	5
O=C(Nc1ccc(Cl)cc1)N1CCC(c2nc(-c3cccs3)no2)CC1	100*	44*	nt	7	0.7	-4
O=C(Nc1ccccc1)C1CC(=O)N(c2ccccc2)C1 (stereo not given)	nt	nt	nt	10	nt	nt
Clc1cccc(NCc2nnc(SCc3ccccc3)o2)c1	99*	20	11	4	1.1	7
Cc1ccc(-n2c(=O)c3c4c(sc3n3c(SCC(N)=O)nnc23)CCCC4)cc1	nt	nt	nt	3	nt	nt
COC(=O)c1c(C)n(-c2ccccc2)c2ccc(O)cc12	13	43*	1	-4	1	3
COc1cccc(-c2nn(C)c3sc(C(=O)NCc4ccc5c(c4)OCO5)cc23)c1	20	30*	-9	7	2.2*	-7
c1ccc(-c2cc3c(ccc4nonc43)nn2)cc1	13	10	-1	-2	1.1	-1
CC(C)(C)c1cc(C(F)(F)F)nc(SCCCNC(=O)c2ccco2)n1	100*	9	-2	7	1.5	7
OCCNc1nc(SCc2ccccc2)nc2sc3c(c12)CCC3	nt	74*	-1	nt	1	-17
O=C(NNC(=O)c1cc(-c2ccccc2)nc2ccccc12)Nc1cccc(Cl)c1	nt	14	0	nt	1.9	-14
O=C(CSc1nnnn1-c1ccc2c(c1)OCCO2)Nc1nc2c(s1)CCCC2	15	13	18	5	0.8	-2
Cc1ccsc1C(=O)NNC(=S)NCC(C)C	nt	4	4	nt	2.2*	7
O=C(O)CCCN1C(=O)/C(=C/c2cn(-c3ccccc3)nc2-c2cccc([N+](=O)[O-])c2)SC1=S	nt	nt	nt	104*	nt	nt
COc1ccccc1C1CC(c2ccc(Cl)cc2)Nc2ncnn21 (stereo not given)	60*	3	4	4	1.1	10
O=C(NCc1ccccc1Cl)c1cccc(Br)c1	nt	nt	nt	2	nt	nt
COc1ccc(OC)c(-n2c(O)c(C=NCc3ccc(F)cc3)c(=O)[nH]c2=O)c1	nt	nt	nt	-5	nt	nt
CC1(C)Cc2c(C#N)c(SCC(=O)c3ccccc3)nc(N3CCOCC3)c2CS1	10	11	1	4	1.7	-16
O=C(N/N=C/c1ccc(F)cc1)c1sccc1OCc1ccc(F)cc1	nt	34*	6	nt	0.9	2
Cc1sc(NC(=O)/C=C\C(=O)O)nc1-c1ccccc1	nt	nt	nt	103*	nt	nt
COc1ccc(S(=O)(=O)NCCSCc2ccccc2C)cc1Br	nt	36*	-1	nt	0.7	-3
C/C(=N/NC(=O)c1sc2cc(F)ccc2c1Cl)c1cccs1	nt	nt	nt	4	nt	nt
Cn1cc(C(=O)c2ccc(Cl)cc2Cl)cc1C(=O)N/N=C(\N)COc1cccc(C(F)(F)F)c1	nt	20	-5	nt	2*	-8
COC(=O)C1=C(C)N(c2ccc(C)cc2)/C(=C/c2cccs2)C1=O	nt	33*	22	nt	1	-5
CC(C)OC(=O)COc1cc2oc(=O)c3c(c2cc1Cl)CCCC3	nt	nt	nt	8	nt	nt
SMILES	Ecoli tolC	PostGolgi ctrl	PostGolgi yeast	HePTP inhibitor	PLAP act	Ecoli WT expand
CSc1nc(NCc2ccco2)c2ccccc2n1	nt	11	3	nt	0.8	4
O=C(CSc1nnnn1-c1ccc(Cl)cc1)N1CCc2ccccc2C1	1	38*	19	4	0.6	-16
c1ccc(C(Cc2nc(-c3ccncc3)no2)c2ccccc2)cc1	41	35*	-5	8	0.8	8
O=C(c1ccc(Br)o1)N1CCN(C/C=C/c2ccccc2)CC1	12	7	5	8	1.1	14
O=C(COc1ccc(S(=O)(=O)NC2CCCCC2)cc1)N1CCN(c2cccc(Cl)c2)CC1	nt	41*	14	nt	1.2	-10
CC(C(=O)N(C1CC1)C1(C(=O)Nc2ccccc2)CCCC1)N1C(=O)c2ccccc2C1=O (stereo not given)	14	45*	2	-7	1.3	-19
CC(C)CC(NS(=O)(=O)c1ccc2c(c1)oc(=O)n2C)C(=O)N1CC=C(c2ccccc2)CC1 (stereo not given)	7	2	-6	-3	2.5*	-4
O=C1/C(=C\N2CCOCC2)c2ccccc2C(=O)N1c1ccccc1	nt	nt	nt	14	nt	nt
COc1cccc(OC)c1C(=O)NCc1ccc(C)cc1	nt	nt	nt	-17	nt	nt
CCOc1ccc(C(=O)Nc2cccc3nsnc23)cc1Cl	nt	nt	nt	-25	nt	nt
CCn1c(SCC(=O)N2CCCc3ccccc32)nc2ccccc2c1=O	40	40*	-1	2	1.8	-8
Cc1ccc(OCC(=O)Nc2ccccc2C#N)c(C)c1	nt	nt	nt	3	nt	nt
O=C1CC(Nc2ccc(N3CCOCC3)cc2)C(=O)N1c1cccc(Cl)c1 (stereo not given)	nt	nt	nt	1	nt	nt
Cc1cc(C)c(C)c(OCCCCCN2CCCC2)c1	nt	nt	nt	5	nt	nt
OCCCCNCc1ccc(OCc2ccc(Cl)cc2Cl)cc1	nt	27	51*	nt	1.7	33
Cc1ccc(N(CC(=O)Nc2cccc(C)c2)S(=O)(=O)c2cccc3nonc23)cc1	62*	6	-5	20	1.1	-7
O=C(CSc1nc2ccccc2c(=O)n1-c1ccc(F)cc1)NCc1ccco1	nt	3	-2	nt	0.9	3
CCOC(=O)C1=C(C)N=c2s/c(=C\c3ccc(O)c(OC)c3)c(=O)n2C1c1ccc(C)cc1 (stereo not given)	nt	nt	nt	9	nt	nt
COc1cccc(-c2cc(C(F)(F)F)nc(NCc3ccco3)n2)c1	1	33*	-1	-3	nt	0
COc1ccc(N/C(N)=N\c2nc(C)cc(C)n2)c(OC)c1	nt	nt	nt	-19	nt	nt
c1ccc2c(c1)OCC(CSc1nc3ccccc3[nH]1)O2 (stereo not given)	nt	nt	nt	-5	nt	nt
CC(C)(C)NC(=O)c1ccc(-c2ccc(Cl)cc2)o1	nt	nt	nt	2	nt	nt
O=C(NCc1ccccn1)C(C(=O)c1ccc(F)cc1)n1ccccc1=O (stereo not given)	-8	1	-2	-2	0.9	-10
Cc1nnc(NC(=O)C(C)Oc2ccc(Cl)cc2Cl)s1 (stereo not given)	nt	nt	nt	6	nt	nt
CCOc1ccc(Cl)cc1C=C1C(=O)NC(=S)NC1=O	nt	nt	nt	14	nt	nt
SMILES	Ecoli tolC	PostGolgi ctrl	PostGolgi yeast	HePTP inhibitor	PLAP act	Ecoli WT expand
Cc1ccccc1OCCOc1ccc(/C=C2/SC(=S)N(C)C2=O)cc1	nt	nt	nt	-2	nt	nt
COc1ccc(-c2nnc(NC(=O)c3ccccc3C)o2)cc1	100*	nt	nt	1	nt	nt
CO[C@@]1(NC(=O)Cc2cccs2)C(=O)N2C(C(=O)O)=C(COC(N)=O)CS[C@@H]21	100*	nt	nt	nt	nt	nt
O=C(O)c1ccc2c(c1)C(=O)N(c1ccc(-c3nc4cc(N5C(=O)c6ccc(C(=O)O)cc6C5=O)ccc4[nH]3)cc1)C2=O	nt	nt	nt	101*	nt	nt
O=C1C2C3C=CC(C3)C2C(=O)N1c1ccc(Cl)cc1[N+](=O)[O-] (stereo not given)	nt	nt	nt	12	nt	nt
NC1=NC2(CCCCC2)n2c(nc3ccccc32)N1	-1	14	12	6	1.3	4
